The test system of one data set is HIVIIIB. The data set is described as follows: Virucidal assay. It is filed as cell-based, HIV-1. As to conditions: virions treated 20 min, washed, CEM-SS cells. The essentials:
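Test compound incubated with undiluted HIV-1 IIIB for 20 min at 37 °C. Virus pelleted at 13,800 rpm, 4 °C, 90 min, then washed five times with culture medium. Pellet resuspended in RPMI to the predetermined titer of untreated virus and used to infect CEM-SS cells for 6 days at 37 °C/5% CO2. Infectivity read by XTT cell viability.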

Data set [1] is described as follows: Fourteen-day repeat dose toxicity study. It is filed as in vivo, Sprague-Dawley rats. The note with it: rats. The essentials: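 Thirty-two Sprague-Dawley rats in four groups of 8, alongside a control article. Daily oral gavage for 14 days at 500, 1000 or 2000 mg/kg, given as suspension in 2% CMC-Na in water. Per group, 4 main animals necropsied Day 15 and 4 recovery animals Day 29. Blood for clinical pathology taken before sacrifice. Endpoints: clinical observations, body weight, food consumption, clinical chemistry, hematology, coagulation, urinalysis, organ weights, gross and microscopic pathology.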

Data set [2] in a line: Maximum tolerated dose, single oral administration. It is filed as in vivo, Sprague-Dawley rats. As to conditions: single oral 750, 1000, 1500, 2000 mg/kg; rats. A digest of the protocol:
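Single oral gavage in Sprague-Dawley rats, 8 per group (4 female, 4 male). Doses of 750, 1000, 1500 or 2000 mg/kg given in 5% DMSO/70% PEG400 in water, or 2000 mg/kg in 2% CMC-Na in water. Dose volume 10 mL/kg, or 20 mL/kg at 2000 mg/kg. Four-day observation after dosing: cageside and clinical signs, body weight, food consumption.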

In data set [3] the test system is influenza A virus type H1N1. The data set is described as follows: DMID antiviral screening, influenza A. It is filed as cell-based.
Data set [4] relates to Venezuelan equine encephalitis virus. It is filed as cell-based.
Data set [5] deals with respiratory syncytial virus. The data set is described as follows: DMID antiviral screening, RSV. It is filed as cell-based.
The subject of a further data set is SARS corona virus. The data set is described as follows: organism not typed. It is filed as cell-based.

The structures appear in SMILES notation. Values joined by “and” are separate entries in the source; they are usually repeats but may differ in a detail not shown here. Equal entries are not always repeated. “Also recorded” adds a separate entry of the source.

`CCCC(=O)OCSc1ccccc1C(=O)NCCC(N)=O` [NS1040, ((2-((3-amino-3-oxopropyl)carbamoyl)phenyl)thio)methyl butyrate]: the “concentration reducing infectivity of HIV virions (virucidal)” value with HIVIIIB was 50 µM and > 50 µM. Also, the “urine observation in repeat dose study” value in data set [1] (at the higher doses) is “cloudy urine samples were noted for some of the rats”. Moreover, the “toxicity in repeat dose study” value in data set [1] (oral 500, 1000, 2000 mg/kg for 14 consecutive days) is “no toxicity observed; also recorded: non-toxic”. In addition, the “toxicity in MTD study” value in data set [2] is reported as “did not exhibit any toxicity at any dose”.
What is called EC50 is the concentration giving half of the maximal effect. A higher EC50 goes with a less potent agent. As for `NC(=O)CCNC(=O)c1ccccc1S` [MDH-1-38, N-(3-amino-3-oxopropyl)-2-mercaptobenzamide], the antiviral activity entry in data set [3], in data set [4] and in data set [5] was “failed to show any activity” in each case. The EC50 in the data set on SARS corona virus is ~20 µM.

The values are drawn from paper PMC7113734 (Antiviral Research, 2016).
